Source: ChEMBL document CHEMBL4765343, “Design and synthesis of novel SCM-198 analogs as cardioprotective agents: Structure-activity relationship studies and biological evaluations” (Eur J Med Chem, 2020)
The source made the active and inactive calls. No cut-off for these calls is given here.

Experiments:
H9c2 [1] = experiment: Antioxidant activity in rat H9c2 cells assessed as protection against H2O2-induced hypoxic injury by measuring cell viability at 1 uM preincubated for 4 hrs followed by H2O2 stimulation for 1 hr by MTT assay relative to control; type: functional
How it was run: (§1)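 H9c2 cells at 1 × 10^5 cells/mL, 100 μL per well in triplicate, left 18 h. Compound diluted in DMSO; DMSO alone as negative control. 4 h pretreatment, then 400 nM H2O2 for 1 h. Medium removed and MTT added for 2-4 h, formazan dissolved in DMSO, absorbance at 570 nm. Medium-only wells gave the blank.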

H9c2 [2] = experiment: Antioxidant activity in rat H9c2 cells assessed as protection against H2O2-induced hypoxic injury by measuring cell viability at 10 uM preincubated for 4 hrs followed by H2O2 stimulation for 1 hr by MTT assay relative to control; type: functional; how it was run: as §1
H9c2 [3] = experiment: Antioxidant activity in rat H9c2 cells assessed as protection against H2O2-induced hypoxic injury by measuring cell viability preincubated for 4 hrs followed by H2O2 stimulation for 1 hr by MTT assay relative to control; type: functional; settings: time 5 hrs, read-out: ED50 (the source's name)
How it was run: (§2)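 ED50 taken from log dose against % viability. Viability also reported at the EC50 concentration. Means ± SEM from three independent experiments.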

H9c2 [4] = experiment: Antioxidant activity in rat H9c2 cells assessed as protection against H2O2-induced hypoxic injury by measuring cell viability at ED50 concentration preincubated for 4 hrs followed by H2O2 stimulation for 1 hr by MTT assay relative to control; type: functional; settings: time 5 hrs; how it was run: as §2
H9c2 [5] = experiment: Cytoprotective activity against H2O2-induced injury in rat H9c2 cells assessed as reduction in LDH release at 10 uM preincubated for 4 hrs followed by H2O2 stimulation for 1 hr by LDH assay; type: functional, cell-based; settings: time 5.0 hrs
How it was run: (§3)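 Cells at 5 × 10^4 per well in triplicate, 18 h, then 4 h compound and 1 h H2O2. Model wells had H2O2 without compound; controls had DMSO. 50 μL medium mixed with 2X LDH assay buffer, kept in the dark at 22-25 °C for 10-30 min, read at 490-520 nm. Activity blank-subtracted, normalised to BCA protein of the lysed cells, and expressed relative to model wells.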

H9c2 [6] = experiment: Anti-oxidative effect in rat H9c2 cells assessed as reduction in H2O2-induced MnSOD activity at 10 uM preincubated for 4 hrs followed by H2O2 stimulation for 1 hr by WST-8 assay; type: functional, cell-based; settings: time 5.0 hrs
How it was run: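 H9c2 cells (ATCC) grown in high-glucose DMEM with 10% FBS at 37 °C, 5% CO2, used at 80-90% confluence and serum-starved 12 h. Compound given 4 h, then medium replaced by DMEM with 500 nM H2O2 for 1 h. Lysate spun 15,000g for 15 min. Cu/Zn SOD blocked with 1 mmol/L KCN, MnSOD read by WST-8 kit, expressed as U/mg protein.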

H9c2 [7] = experiment: Antiapoptotic activity in rat H9c2 cells assessed as restoration of H2O2-induced bcl-2 downregulation at 10 uM preincubated for 4 hrs followed by H2O2 stimulation for 1 hr by Western blotting analysis; type: functional, cell-based; settings: time 5.0 hrs
How it was run: (§4)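 Serum-starved (12 h) H9c2 cells were pretreated 4 h, then exposed to 500 nM H2O2 in DMEM for 1 h. Lysis on ice with protease/phosphatase inhibitors, then 13,000 g at 4 °C for 15 min. 20 μg protein run on 8-12% SDS-PAGE and blotted to PVDF. Probed overnight at 4 °C for caspase-3, pro-caspase-3, Bcl-2 and GAPDH, with chemiluminescent detection.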

H9c2 [8] = experiment: Antiapoptotic activity in rat H9c2 cells assessed as reduction in H2O2-induced caspase-3 activation at 10 uM preincubated for 4 hrs followed by H2O2 stimulation for 1 hr by Western blotting analysis; type: functional, cell-based; settings: time 5.0 hrs; how it was run: as §4
H9c2 [9] = experiment: Antiapoptotic activity in rat H9c2 cells assessed as reduction in H2O2-induced mitochondrial membrane potential loss at 10 uM preincubated for 4 hrs followed by H2O2 stimulation for 1 hr by JC1 staining based fluorescence microscopic analysis; type: functional, cell-based; settings: time 5.0 hrs
How it was run: (§5)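 Pretreatment 4 h before 400 nM H2O2. Cells washed in cold PBS pH 7.4 and loaded with 0.5 μg/mL JC-1 for 40 min at 37 °C, washed, then viewed at once by fluorescence microscopy. Monomer read at ex 490/em 535 nm, aggregate at ex 525/em 600 nm. Ratio taken from three independent fields per group, mean ± SD.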

Mus musculus [10] = experiment: (§6) Cardioprotective activity in C57BL/6J mouse model of LAD coronary artery ligation-induced acute myocardial infarction assessed as reduction in myocardial infarct size at 10 mg/kg, ip pretreated for 7 consecutive days followed by LAD coronary artery ligation after compound treatment for another 3 days by TTC staining based assay; type: functional, organism-based; settings: time 10.0 day
How it was run: (§7)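 Male/female not stated; 8-week C57BL/6J mice given daily ip doses in saline vehicle for 7 d, then permanent LAD ligation, with dosing continued 3 more days to sacrifice. Under isoflurane, hearts perfused with saline plus 40 mM KCl, cut into 4-5 transverse slices, stained with 1% TTC pH 7.4 at 37 °C for 20 min, formalin-fixed; infarct area by planimetry as % of LV area; N = 6-7 per group.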

Mus musculus [11] = experiment: as §6, with “apoptosis of cardiomyocytes” for “myocardial infarct size”, “TUNEL” for “TTC”; type: functional, organism-based; settings: time 10.0 day
How it was run: (§8)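 C57BL/6J mice, 8 weeks old, given compound i.p. in saline vehicle daily for 7 days, then permanent LAD ligation with body temperature held at 37 °C. Dosing continued 3 more days until sacrifice. Sections treated with proteinase K, then TdT reaction 30 min at 37 °C and DAPI counterstain. TUNEL-positive nuclei in border area counted as % of DAPI nuclei, N = 4 per group.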

[12] = Half life in po dosed Sprague-Dawley rat measured upto 24 hrs by LC-MS/MS analysis; type: ADME, organism-based; settings: in vivo
[13] = Oral bioavailability in Sprague-Dawley rat measured upto 24 hrs by LC-MS/MS analysis; type: ADME, organism-based; settings: in vivo
H9c2 [14] = experiment: Cytoprotective activity against H2O2-induced injury in rat H9c2 cells assessed as reduction in LDH release at 1 uM preincubated for 4 hrs followed by H2O2 stimulation for 1 hr by LDH assay; type: functional, cell-based; settings: time 5.0 hrs; how it was run: as §3
H9c2 [15] = experiment: Antiapoptotic activity in rat H9c2 cells assessed as restoration of H2O2-induced bcl-2 downregulation at 1 uM preincubated for 4 hrs followed by H2O2 stimulation for 1 hr by Western blotting analysis; type: functional, cell-based; settings: time 5.0 hrs; how it was run: as §4
H9c2 [16] = experiment: Antiapoptotic activity in rat H9c2 cells assessed as reduction in H2O2-induced caspase-3 activation at 1 uM preincubated for 4 hrs followed by H2O2 stimulation for 1 hr by Western blotting analysis; type: functional, cell-based; settings: time 5.0 hrs; how it was run: as §4
H9c2 [17] = experiment: Antiapoptotic activity in rat H9c2 cells assessed as reduction in H2O2-induced mitochondrial membrane potential loss at 1 uM preincubated for 4 hrs followed by H2O2 stimulation for 1 hr by JC1 staining based fluorescence microscopic analysis; type: functional, cell-based; settings: time 5.0 hrs; how it was run: as §5
[18] = Toxicity in C57BL/6J mouse assessed as loss of body weight at 5 mg/kg, ip administered for 7 consecutive days; type: organism-based; settings: in vivo, 168 h, time 7 day
[19] = Toxicity in C57BL/6J mouse assessed as diarrhea at 5 mg/kg, ip administered for 7 consecutive days; type: organism-based; settings: in vivo, 168 h, time 7 day
Mus musculus [20] = experiment: as §6, with “5” for “10”; type: functional, organism-based; settings: time 10.0 day; how it was run: as §7
Mus musculus [21] = experiment: as §6, with “epimyocardium damage” for “myocardial infarct size”, “5” for “10”, “hematoxylin and eosin” for “TTC”; type: functional, organism-based; settings: time 10.0 day
How it was run: (§9)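 Eight-week C57BL/6J mice received 5 mg/kg/day i.p. (saline vehicle) for 7 days before permanent LAD ligation, then 3 further days. Paraffin heart sections deparaffinised, stained with hematoxylin 10 min, differentiated in 0.1% HCl, counterstained with eosin 3-5 min, then examined by light microscopy.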

Mus musculus [22] = experiment: as §6, with “apoptosis of cardiomyocytes” for “myocardial infarct size”, “5” for “10”, “TUNEL” for “TTC”; type: functional, organism-based; settings: time 10.0 day; how it was run: as §8
Mus musculus [23] = experiment: as §6, with “cardiomyocytes damage” for “myocardial infarct size”, “5” for “10”, “hematoxylin and eosin” for “TTC”; type: functional, organism-based; settings: time 10.0 day; how it was run: as §9
[24] = AUClast in Sprague-Dawley rat at 1 mg/kg, iv measured upto 24 hrs by LC-MS/MS analysis; type: ADME, organism-based; parameters: route intravenous, dose 1 mg/kg, time <=24; settings: in vivo
How it was run: (§10)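 Male Sprague-Dawley rats, fasted, N = 3, given a single 1 mg/kg intravenous dose. Plasma separated by centrifugation and drug quantified by LC-MS/MS. Values reported as mean ± SD.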

[25] = AUClast in Sprague-Dawley rat at 10 mg/kg, po measured upto 24 hrs by LC-MS/MS analysis; type: ADME, organism-based; parameters: route oral, dose 10 mg/kg, time <=24; settings: in vivo
How it was run: (§11)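 A single 10 mg/kg oral (i.g.) dose was given to male Sprague-Dawley rats, N = 3. Plasma was harvested by centrifugation and measured by LC-MS/MS. Values reported as mean ± SD.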

[26] = AUCinfinity in Sprague-Dawley rat at 1 mg/kg, iv measured upto 24 hrs by LC-MS/MS analysis; type: ADME, organism-based; parameters: route intravenous, dose 1 mg/kg, time <=24; settings: in vivo; how it was run: as §10
[27] = AUCinfinity in Sprague-Dawley rat at 10 mg/kg, po measured upto 24 hrs by LC-MS/MS analysis; type: ADME, organism-based; parameters: route oral, dose 10 mg/kg, time <=24; settings: in vivo; how it was run: as §11
[28] = Cmax in Sprague-Dawley rat at 1 mg/kg, iv measured upto 24 hrs by LC-MS/MS analysis; type: ADME, organism-based; parameters: route intravenous, dose 1 mg/kg, time <=24; settings: in vivo
[29] = Cmax in Sprague-Dawley rat at 10 mg/kg, po measured upto 24 hrs by LC-MS/MS analysis; type: ADME, organism-based; parameters: route oral, dose 10 mg/kg, time <=24; settings: in vivo
[30] = Half life in Sprague-Dawley rat at 1 mg/kg, iv measured upto 24 hrs by LC-MS/MS analysis; type: ADME, organism-based; settings: in vivo
[31] = Half life in Sprague-Dawley rat at 10 mg/kg, po measured upto 24 hrs by LC-MS/MS analysis; type: ADME, organism-based; settings: in vivo
[32] = Apparent volume of distribution during terminal phase in Sprague-Dawley rat at 10 mg/kg, po measured upto 24 hrs by LC-MS/MS analysis; type: ADME, organism-based; settings: in vivo, read-out: Vz/F
[33] = Apparent clearance in Sprague-Dawley rat at 10 mg/kg, po measured upto 24 hrs by LC-MS/MS analysis; type: ADME, organism-based; settings: in vivo
[34] = Apparent volume of distribution during terminal phase in Sprague-Dawley rat at 1 mg/kg, iv measured upto 24 hrs by LC-MS/MS analysis; type: ADME, organism-based; settings: in vivo
[35] = Oral bioavailability in Sprague-Dawley rat at 10 mg/kg measured upto 24 hrs by LC-MS/MS analysis; type: ADME, organism-based; settings: in vivo

COc1cc(C(=O)OCCCCNC(=N)N)cc(OC)c1O [LEONURINE]
Activity (H9c2 [1]): 52.4%
Activity (H9c2 [2]): 62.7%
EC50 (H9c2 [3]): 192 nM
Activity (H9c2 [4]): 55.1%
Activity (H9c2 [5]): inactive
Activity (H9c2 [6]): Active
Activity (H9c2 [7]): Active
Activity (H9c2 [8]): Active
Activity (H9c2 [9]): Active
Activity (Mus musculus [10]): Active
Activity (Mus musculus [11]): Active
half-life [12]: > 2 h
bioavailability [13]: 1.78%

COc1cccc(C(=O)OCCCCNC(=N)N)c1OC
Activity (H9c2 [1]): 69.3%
Activity (H9c2 [2]): 65.3%
EC50 (H9c2 [3]): 142 nM
Activity (H9c2 [4]): 62.8%
Activity (H9c2 [14]): Active
Activity (H9c2 [6]): Active
Activity (H9c2 [15]): Active
Activity (H9c2 [16]): Active
Activity (H9c2 [17]): Active
Activity [18]: Non-Toxic
Activity [19]: Non-Toxic
Activity (Mus musculus [20]): Active
Activity (Mus musculus [21]): Active
Activity (Mus musculus [22]): Active
Activity (Mus musculus [23]): Active
AUC(0-t) at 24 h [24]: 882 ng·h/mL
AUC(0-t) at 24 h [25]: 1630 ng·h/mL
AUC(0-inf) [26]: 895 ng·h/mL
AUC(0-inf) [27]: 1680 ng·h/mL
Cmax [28]: 764 ng/mL
Cmax [29]: 621 ng/mL
half-life [30]: 1.63 h
half-life [31]: 4.87 h
Vd/F [32]: 43.7 L/kg
CL/F [33]: 92.9 mL/min/kg
Vz/F [34]: 3.766 L/kg
bioavailability [35]: 18.5%
